Assays:
[1] = system: other GPCRs; experiment: GPCR selectivity assays, cardiovascular receptor safety panel; type: binding, human; settings: tested up to 30 µmol/L
[2] = biological target: T1, human APJ (Homo sapiens, UniProt P35414); experiment: cAMP inhibition assay, HEK293 ZF cells; type: cell-based
T1 sequence (P35414 1-380): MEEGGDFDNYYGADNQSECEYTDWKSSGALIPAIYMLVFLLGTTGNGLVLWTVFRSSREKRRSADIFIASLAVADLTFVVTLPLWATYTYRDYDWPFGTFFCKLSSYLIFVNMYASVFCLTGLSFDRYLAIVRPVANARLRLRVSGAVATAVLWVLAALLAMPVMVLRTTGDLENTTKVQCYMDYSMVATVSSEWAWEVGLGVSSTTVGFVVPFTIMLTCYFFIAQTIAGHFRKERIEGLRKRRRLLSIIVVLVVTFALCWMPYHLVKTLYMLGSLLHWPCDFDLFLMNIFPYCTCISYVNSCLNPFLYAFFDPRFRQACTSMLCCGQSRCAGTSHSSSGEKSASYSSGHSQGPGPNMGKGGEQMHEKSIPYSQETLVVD

[3] = biological target: T1, human APJ; experiment: BRET-based biosensor assays; type: cell-based
[4] = system: instrumented anesthetized rats; experiment: Acute hemodynamics, 15-min IV infusion of BMS-986224; type: in vivo, rat; settings: for CO percentage change from baseline / SV percentage change from baseline: 15 min
Outline: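 Male Sprague-Dawley rats (≥250 g), anesthetized and surgically instrumented, received a 15-min IV infusion of test compound at 1, 10 or 100 μg/kg per min, then a 15-min washout. Vehicle-infused rats served as comparison. SV, CO, dP/dtmax, HR and mean arterial pressure were expressed as percentage change from baseline. Plasma exposure was sampled at each dose.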

[5] = Plasma exposure during and after IV infusion, anesthetized cannulated rats; type: in vivo, rat
[6] = system: RHR (renal hypertensive rat) model; experiment: RHR model, subcutaneous infusion via osmotic minipump; type: in vivo; settings: SC infusion
Outline: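 Renal hypertensive rats (male Sprague-Dawley) received test compound for 10 days by subcutaneous osmotic minipump. The low dose targeted a steady-state plasma level of ≈100 nmol/L; the high dose targeted ≈10-fold more. SV, CO and diastolic parameters were assessed by echocardiography, with cardiac fibrosis and heart weight also scored. One-way ANOVA with Tukey or Dunnett tests was used.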

[7] = system: RHR (renal hypertensive rat) model; experiment: RHR model, oral BID study; type: in vivo
[8] = system: RHR (renal hypertensive rat) model; experiment: RHR model, oral QD study; type: in vivo; settings: both doses (0.06 and 0.2 mg/kg)
[9] = Plasma concentrations of BMS-986224 in the RHR studies; type: in vivo, rat; settings: for steady-state plasma concentration: SC 10-day infusion
Outline: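 Renal hypertensive rat model in male Sprague-Dawley rats. Dosing was either a 10-day SC infusion by osmotic minipump or oral BID dosing at 0.1 and 1 mg/kg. The SC low dose targeted a steady-state level of ≈100 nmol/L, and the high dose targeted ≈10-fold more. The oral doses targeted ≈200 nmol/L at peak or trough. Peak, trough and steady-state plasma levels were measured, and AUC(0–24) was derived.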

[10] = system: instrumented anesthetized rats; experiment: Acute hemodynamics, dobutamine single dose 15-min IV infusion; type: in vivo, rat; settings: 1 μg/kg/min IV, N=8
Outline: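 Male Sprague-Dawley rats (≥250 g), anesthetized and surgically instrumented; test agents given as a 15-min IV infusion followed by a 15-min washout. Cardiac output and heart rate were expressed as percentage change from baseline during and after infusion. Paired Student t test was used for significance.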

[11] = 40 mg/kg/day SC infusion, BID study

In the case of `CCOCc1nc(O)c(-c2nnc(Cc3ccc(Cl)cn3)o2)c(O)c1-c1c(OC)cccc1OC` [BMS-986224], the “binding/activity at other GPCRs” value [1] is reported as “did not bind other GPCRs”, the EC50 [2] is reported as 0.02 ± 0.02 nM and the “signaling bias relative to (Pyr1) apelin-13” value [3] is reported as “lack of bias”. The “relative activity vs (Pyr1) apelin-13, ΔLog (RA)” value ([3]; ratio of Ymax and EC50, each signaling readout) was over 0, the “CO percentage change from baseline” value ([4]; 1 μg/kg/min IV) was 8.2% and the “SV percentage change from baseline” value ([4]; 1 μg/kg/min IV) was 6.0%. For the same molecule, the “decrease in mean arterial pressure from baseline” value ([4]; 10 μg/kg per minute, P<0.001 versus vehicle) was 1.9%, the “CO percentage change from baseline” value ([4]; 10 μg/kg/min IV) was 15.4% and the “SV percentage change from baseline” value ([4]; 10 μg/kg/min IV) was 12.6%. The “CO percentage change from baseline” value ([4]; 100 μg/kg/min IV) was 15.9%, the “SV percentage change from baseline” value ([4]; 100 μg/kg/min IV) was 12.3% and the “maximum increase in CO” value ([4]; 15-min IV infusion) was “≈ 15%”. It also gave a maximum effective dose ([4]; based on the increases in CO) of 10 μg/kg per minute, a minimum effective dose ([4]; based on the increases in CO) of 1 μg/kg per minute and a Plasma exposure ([5]; 1 μg/kg per minute IV) of 95 ± 5 nmol/L. For the same molecule, the “free plasma concentration at the minimum effective dose” value ([5]; adjusted for protein binding, 1 μg/kg per minute) was 2 nmol/L, the “other measured parameters (diastolic parameters, cardiac fibrosis, heart weight)” value [6] was “without affecting” and the “SV and CO” value ([6]; high dose 3 mg/kg/day, 3 mg/kg/day) was “not noted”. The “LV mass or EF vs vehicle” value ([7]; oral BID, trough) was “no significant differences”, the “SV and CO” value [8] was “increased” and the steady-state plasma concentration ([9]; HD) was 2686 nmol/L. The steady-state plasma concentration ([9]; low dose) was 102 nmol/L, the area under the plasma drug concentration−time curve (0–24) ([9]; oral 0.1 mg/kg BID) was 3.42 µM·h and the peak plasma concentration ([9]; oral 0.1 mg/kg BID) was 205 ± 11 nmol/L. It also gave a trough plasma concentration ([9]; oral 0.1 mg/kg BID) of 25 ± 4 nmol/L, an area under the plasma drug concentration−time curve (0–24) ([9]; oral 1 mg/kg BID) of 34.3 µM·h and a peak plasma concentration ([9]; oral 1 mg/kg BID) of 2095 ± 161 nmol/L. For the same molecule, the trough plasma concentration ([9]; oral 1 mg/kg BID) was 302 ± 29 nmol/L.
For `CC(CCc1ccc(O)cc1)NCCc1ccc(O)c(O)c1` (centres unmarked) [Dobutamine], the “Cardiac output % change from baseline” value [10] was 11.2%.
For `CCOC(=O)[C@H](CCc1ccccc1)N[C@@H](C)C(=O)N1CCC[C@H]1C(=O)O` [Enalapril], the “LV end-diastolic volume vs vehicle” value [7, 11] was “increased”, the “LV mass, heart weight, and EF vs vehicle” value [7, 11] was “reduced” and the “SV, CO, and HR vs vehicle” value [7, 11] was “without significant effect”.

Reference: paper PMC7982131 (Circulation. Heart Failure, 2021)
